What was measured:
[1] = Cytotoxicity against human MT4 cells after 4 days by MTT assay; type: cell-based
Procedure, shortened: (§1)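 Mock-infected MT-4 cells (1 ×10^5 cells/mL, RPMI 1640 + 10% heat-inactivated FBS) cultured with various compound concentrations in parallel with the antiviral assay, 4 days at 37 °C, 5% CO2. Viability read by MTT. CC50 is the concentration cutting uninfected-cell viability by 50%.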

[2] = test system: Human immunodeficiency virus 1; assay: Antiviral activity against HIV1 3B infected in human MT4 cells assessed as protection against viral-induced cytopathogenicity after 4 days by MTT assay; type: functional, organism-based; conditions: Human immunodeficiency virus 1, 3B, MT4, 96 h
[3] = Selectivity index, ratio of CC50 for human MT4 cells to EC50 for HIV1 3B; type: toxicity, cell-based; conditions: read-out: Ratio CC50/EC50
Procedure, shortened: (§2)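 SI computed as CC50/EC50. Both values come from parallel MTT readings after 4 days at 37 °C. CC50 is from mock-infected MT-4 cells; EC50 is from MT-4 cells infected with HIV-1 IIIB at MOI 0.1, as 50% protection from cytopathogenicity.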

[4] = Selectivity index, ratio of CC50 for human MT4 cells to EC50 for HIV1; type: toxicity, cell-based; conditions: read-out: Ratio CC50/EC50; procedure, shortened: as §2
[5] = Cytotoxicity against human MT4 cells; type: cell-based; procedure, shortened: as §1
[6] = test system: Human immunodeficiency virus 1; assay: Antiviral activity against HIV1 infected in human MT4 cells; type: functional, organism-based; conditions: Human immunodeficiency virus 1, MT4

SMILES | CC50 at 96 h [1] | EC50 [2] | selectivity ratio [3] | selectivity ratio [4] | CC50 [5] | EC50 [6]
Cc1cc(C)cc(Cn2c(=O)cc(NC3CC3)n(Cc3ccccc3)c2=O)c1 | > 100 µM | > 100 µM |  |  |  | 
CC(=O)Nc1cc(=O)n(Cc2cc(C)cc(C)c2)c(=O)n1Cc1ccccc1 | > 100 µM | > 100 µM |  |  |  | 
Cc1cc(C)cc(Cn2c(=O)cc(N=[N+]=[N-])n(Cc3ccccn3)c2=O)c1 | > 100 µM | 0.22 µM | > 457 |  |  | 
Cc1cc(C)cc(Cn2c(=O)cc(NCc3ccccc3)n(Cc3ccccc3)c2=O)c1 | > 100 µM | > 100 µM |  |  |  | 
Cc1cc(C)cc(Cn2c(=O)cc(N3CCCC3)n(Cc3ccccc3)c2=O)c1 | 31 µM | > 31 µM |  |  |  | 
Cc1cc(C)cc(Cn2c(=O)cc(N3CCNCC3)n(Cc3ccccc3)c2=O)c1 | 16 µM | > 16 µM |  |  |  | 
Cc1cc(C)cc(Cn2c(=O)cc(N=[N+]=[N-])n(CC#N)c2=O)c1 | 60 µM | 3.5 µM |  |  |  | 
Cc1ccnc2c1NC(=O)c1cccnc1N2C1CC1 [NEVIRAPINE] |  |  |  | > 1640 |  | 
Cc1cc(C)cc(Cn2c(=O)cc(N)n(Cc3ccccc3)c2=O)c1 |  |  |  | 661 | 45.6 µM | 0.069 µM
Cc1cc(C)cc(Cn2c(=O)cc(N(C)C)n(Cc3ccccc3)c2=O)c1 | 48 µM | > 48 µM |  |  |  | 
Cc1cc(C)cc(Cn2c(=O)cc(N)n(CC#N)c2=O)c1 | > 100 µM | > 100 µM |  |  |  | 
Cc1cc(C)cc(Cn2c(=O)cc(N3CCCCC3)n(Cc3ccccc3)c2=O)c1 | 47 µM | > 47 µM |  |  |  | 
Cc1cc(C)cc(Cn2c(=O)cc(N=[N+]=[N-])n(Cc3ccccc3)c2=O)c1 |  |  |  | 685 | 45.9 µM | 0.067 µM
Cc1cc(C)cc(Cn2c(=O)cc(N=[N+]=[N-])n(Cc3ccncc3)c2=O)c1 | 59 µM | 0.05 µM | 1160 |  |  | 
Cc1cc(C)cc(Cn2c(=O)cc(N)n(Cc3ccccn3)c2=O)c1 | > 100 µM | 0.23 µM | > 443 |  |  | 
Cc1cc(C)cc(Cn2c(=O)cc(N)n(Cc3ccncc3)c2=O)c1 | > 100 µM | 0.03 µM | > 2860 |  |  | 
Cc1cc(C)cc(Cn2c(=O)cc(NC3CCCCC3)n(Cc3ccccc3)c2=O)c1 | 74 µM | > 74 µM |  |  |  | 
Cc1cc(C)cc(Cn2c(=O)cc(N3CCOCC3)n(Cc3ccccc3)c2=O)c1 | > 100 µM | > 100 µM |  |  |  | 
CNc1cc(=O)n(Cc2cc(C)cc(C)c2)c(=O)n1Cc1ccccc1 | 65 µM | 7 µM | 9 |  |  | 
Cc1cn([C@H]2C[C@H](N=[N+]=[N-])[C@@H](CO)O2)c(=O)[nH]c1=O [ZIDOVUDINE] | > 100 µM | 0.04 µM | > 2770 |  |  | 
